Measurements reported in ChEMBL document CHEMBL4308919, “Discovery of TD-0212, an Orally Active Dual Pharmacology AT1 Antagonist and Neprilysin Inhibitor (ARNI)” (ACS Med Chem Lett, 2019).

Assays:
[1] = molecular target: T1, Type-1 angiotensin II receptor (Homo sapiens, UniProt P30556); assay: Displacement of Europium-labeled angiotensin-2 from human AT1 receptor expressed in CHOK1 cell membranes after 120 mins by DELFIA
T1 sequence (P30556 whole entry): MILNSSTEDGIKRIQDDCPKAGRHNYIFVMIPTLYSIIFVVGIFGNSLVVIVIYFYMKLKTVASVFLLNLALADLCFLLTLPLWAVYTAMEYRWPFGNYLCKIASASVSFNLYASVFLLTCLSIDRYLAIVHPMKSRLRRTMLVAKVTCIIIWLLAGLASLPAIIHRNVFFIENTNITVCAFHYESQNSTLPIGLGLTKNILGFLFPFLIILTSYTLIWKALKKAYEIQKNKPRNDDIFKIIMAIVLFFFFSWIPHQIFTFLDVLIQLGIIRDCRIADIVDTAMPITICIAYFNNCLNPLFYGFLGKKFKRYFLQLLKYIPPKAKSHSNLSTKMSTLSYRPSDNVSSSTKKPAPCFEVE

Rattus norvegicus [2] = assay: In vivo antagonist activity at AT1 receptor in Sprague-Dawley rat assessed as inhibition of angiotensin-2-induced pressor response at 3 mg/kg, iv treated for 5 mins at 15 mins post 2 doses of angiotensin-2 treatment at 15 minutes apart followed by ANP treatment and subsequent angiotensin-2 re-challenge after 60 mins relative to control; format: functional
Method in brief: (§1)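 Rat pharmacodynamic assay with intravenous dosing to exclude oral absorption. AT1 antagonism is read in the same animal as inhibition of the angiotensin-II-evoked pressor response. NEP inhibition is read as potentiation of ANP-induced elevation of urinary cGMP output, relative to vehicle.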

Rattus norvegicus [3] = assay: Antihypertensive activity in spontaneously hypertensive rat assessed as reduction in mean arterial pressure administered via oral gavage in […] measured up to 24 hrs by telemetry method; format: functional
Method in brief: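 Conscious spontaneously hypertensive rats, dosed orally. Blood pressure is monitored by telemetry for 24 h after each dose. Sequential escalating doses of 3, 10, 30 and 100 mg/kg are given at 24 h intervals. Efficacy is the peak percent fall in MAP from baseline. Duration is the vehicle-adjusted % change in AUC over 24 h. Statistics: two-way ANOVA with Bonferroni post hoc.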

[4] = molecular target: T2, Type-1 angiotensin II receptor (Homo sapiens) (UniProt P30556); assay: Antagonist activity at AT1 receptor (unknown origin) by inositol phosphate accumulation assay relative to control; format: functional
T2 sequence (whole entry): T1 sequence (P30556 whole entry)

Homo sapiens [5] = species: Homo sapiens; assay: Selectivity ratio of Ki for human AT2 receptor to Ki for human AT1 receptor
[6] = molecular target: Angiotensin-converting enzyme (Homo sapiens, UniProt P12821); assay: Inhibition of recombinant human ACE using Mca-BK2 as substrate preincubated for 10 mins followed by fluorogenic substrate addition and measured after 20 mins by fluorescence assay
Angiotensin-converting enzyme, sequence (P12821 whole entry): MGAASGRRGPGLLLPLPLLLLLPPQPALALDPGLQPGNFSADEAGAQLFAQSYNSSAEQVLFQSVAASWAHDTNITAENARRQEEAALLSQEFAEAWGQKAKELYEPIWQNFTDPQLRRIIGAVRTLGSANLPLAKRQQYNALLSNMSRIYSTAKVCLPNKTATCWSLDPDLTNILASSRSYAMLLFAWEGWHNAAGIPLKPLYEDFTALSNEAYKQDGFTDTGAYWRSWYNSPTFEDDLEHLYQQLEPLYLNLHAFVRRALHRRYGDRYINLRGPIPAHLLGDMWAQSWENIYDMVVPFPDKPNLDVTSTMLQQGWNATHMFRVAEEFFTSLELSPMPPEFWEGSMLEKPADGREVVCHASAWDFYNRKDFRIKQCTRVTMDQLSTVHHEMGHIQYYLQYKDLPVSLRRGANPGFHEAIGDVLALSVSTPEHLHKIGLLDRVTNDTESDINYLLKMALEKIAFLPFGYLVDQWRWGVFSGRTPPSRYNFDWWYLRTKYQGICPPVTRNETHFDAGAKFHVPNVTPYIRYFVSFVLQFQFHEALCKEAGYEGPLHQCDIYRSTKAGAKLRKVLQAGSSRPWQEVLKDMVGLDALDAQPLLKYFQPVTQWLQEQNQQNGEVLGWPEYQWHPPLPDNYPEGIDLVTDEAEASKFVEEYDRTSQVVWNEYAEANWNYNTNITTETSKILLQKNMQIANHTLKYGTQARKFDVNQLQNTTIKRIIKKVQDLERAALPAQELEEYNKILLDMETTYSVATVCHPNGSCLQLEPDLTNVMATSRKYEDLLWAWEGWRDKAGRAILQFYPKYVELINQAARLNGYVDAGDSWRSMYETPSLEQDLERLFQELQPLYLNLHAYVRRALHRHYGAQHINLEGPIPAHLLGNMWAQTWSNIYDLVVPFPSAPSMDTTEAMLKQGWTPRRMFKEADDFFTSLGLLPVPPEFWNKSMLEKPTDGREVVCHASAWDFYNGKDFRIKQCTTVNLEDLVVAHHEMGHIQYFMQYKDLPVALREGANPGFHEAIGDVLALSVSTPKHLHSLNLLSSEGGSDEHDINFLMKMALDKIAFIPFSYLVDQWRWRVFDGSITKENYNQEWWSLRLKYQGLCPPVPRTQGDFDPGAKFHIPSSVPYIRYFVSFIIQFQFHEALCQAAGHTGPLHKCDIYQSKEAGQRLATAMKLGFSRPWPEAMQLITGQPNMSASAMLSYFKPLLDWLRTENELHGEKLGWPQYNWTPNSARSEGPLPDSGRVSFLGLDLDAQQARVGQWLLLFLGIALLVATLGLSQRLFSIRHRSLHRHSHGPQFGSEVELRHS

[7] = molecular target: T3, Type-2 angiotensin II receptor (Homo sapiens, UniProt P50052); assay: Displacement of Europium-labeled angiotensin-2 from human AT2 receptor expressed in CHOK1 cell membranes after 120 mins by DELFIA
T3 sequence (P50052 whole entry): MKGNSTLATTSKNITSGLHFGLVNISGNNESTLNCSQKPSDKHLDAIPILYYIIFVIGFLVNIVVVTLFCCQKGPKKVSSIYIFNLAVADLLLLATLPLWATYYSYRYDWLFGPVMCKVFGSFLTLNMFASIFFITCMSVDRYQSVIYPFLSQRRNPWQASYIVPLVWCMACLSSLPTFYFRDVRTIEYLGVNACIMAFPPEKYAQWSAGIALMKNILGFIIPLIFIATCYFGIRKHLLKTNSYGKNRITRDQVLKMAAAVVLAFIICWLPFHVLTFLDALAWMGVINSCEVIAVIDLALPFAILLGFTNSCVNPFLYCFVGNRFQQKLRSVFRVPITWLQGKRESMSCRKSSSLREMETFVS

Rattus norvegicus [8] = assay: Antihypertensive activity in DOCA salt-induced CD-1 rat model of hypertension assessed as reduction in blood pressure administered via oral gavage in ascending cumulative doses […] measured up to 24 hrs by telemetry method; format: functional
Method in brief: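 Conscious DOCA-salt hypertensive rats, a low-renin model, dosed orally. Reduction in blood pressure is followed over time. ED10 is the dose giving an average 10% reduction in the 24 h average MAP.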

[9] = molecular target: T4, Endothelin-converting enzyme 1 (Homo sapiens, UniProt P42892); assay: Inhibition of recombinant human ECE1
T4 sequence (P42892 whole entry): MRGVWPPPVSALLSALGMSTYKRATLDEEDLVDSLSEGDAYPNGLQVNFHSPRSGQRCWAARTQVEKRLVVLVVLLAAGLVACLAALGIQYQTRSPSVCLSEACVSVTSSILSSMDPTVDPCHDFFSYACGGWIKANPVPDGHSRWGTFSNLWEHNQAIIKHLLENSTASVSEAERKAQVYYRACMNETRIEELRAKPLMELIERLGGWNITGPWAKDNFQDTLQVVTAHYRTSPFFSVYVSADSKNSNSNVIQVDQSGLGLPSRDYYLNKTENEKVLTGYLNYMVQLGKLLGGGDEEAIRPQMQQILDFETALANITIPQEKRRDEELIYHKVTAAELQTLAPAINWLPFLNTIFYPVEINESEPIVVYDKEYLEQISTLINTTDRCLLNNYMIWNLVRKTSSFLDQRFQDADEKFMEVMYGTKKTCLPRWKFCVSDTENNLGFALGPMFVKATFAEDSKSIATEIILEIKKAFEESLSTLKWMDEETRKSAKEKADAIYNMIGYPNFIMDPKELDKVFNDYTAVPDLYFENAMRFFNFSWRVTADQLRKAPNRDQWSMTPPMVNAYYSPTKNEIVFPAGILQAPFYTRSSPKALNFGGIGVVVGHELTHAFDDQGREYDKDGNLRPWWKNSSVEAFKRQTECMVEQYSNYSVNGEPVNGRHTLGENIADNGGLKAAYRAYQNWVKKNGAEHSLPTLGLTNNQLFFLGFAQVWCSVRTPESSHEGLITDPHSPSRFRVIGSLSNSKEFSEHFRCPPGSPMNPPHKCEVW

Rattus norvegicus [10] = assay: In vivo inhibition of NEP in Sprague-Dawley rat assessed as potentiation of ANP-induced elevation of urinary cGMP level at 3 mg/kg, iv treated for 5 mins at 15 mins post 2 doses of angiotensin-2 treatment at 15 minutes apart followed by ANP treatment measured up to 60 mins by EIA relative to control; format: functional; method in brief: as §1
Homo sapiens [11] = species: Homo sapiens; assay: Selectivity ratio of IC50 for recombinant human ECE1 to IC50 for recombinant human NEP
[12] = molecular target: aminopeptidase P (Xaa-Pro aminopeptidase, Homo sapiens); assay: Inhibition of APP (unknown origin)
Neprilysin = Neprilysin (Homo sapiens, UniProt P08473); assay: Inhibition of NEP (unknown origin) preincubated for 10 mins followed by fluorogenic substrate addition and measured after 20 mins by fluorescence assay
Neprilysin, sequence (P08473 whole entry): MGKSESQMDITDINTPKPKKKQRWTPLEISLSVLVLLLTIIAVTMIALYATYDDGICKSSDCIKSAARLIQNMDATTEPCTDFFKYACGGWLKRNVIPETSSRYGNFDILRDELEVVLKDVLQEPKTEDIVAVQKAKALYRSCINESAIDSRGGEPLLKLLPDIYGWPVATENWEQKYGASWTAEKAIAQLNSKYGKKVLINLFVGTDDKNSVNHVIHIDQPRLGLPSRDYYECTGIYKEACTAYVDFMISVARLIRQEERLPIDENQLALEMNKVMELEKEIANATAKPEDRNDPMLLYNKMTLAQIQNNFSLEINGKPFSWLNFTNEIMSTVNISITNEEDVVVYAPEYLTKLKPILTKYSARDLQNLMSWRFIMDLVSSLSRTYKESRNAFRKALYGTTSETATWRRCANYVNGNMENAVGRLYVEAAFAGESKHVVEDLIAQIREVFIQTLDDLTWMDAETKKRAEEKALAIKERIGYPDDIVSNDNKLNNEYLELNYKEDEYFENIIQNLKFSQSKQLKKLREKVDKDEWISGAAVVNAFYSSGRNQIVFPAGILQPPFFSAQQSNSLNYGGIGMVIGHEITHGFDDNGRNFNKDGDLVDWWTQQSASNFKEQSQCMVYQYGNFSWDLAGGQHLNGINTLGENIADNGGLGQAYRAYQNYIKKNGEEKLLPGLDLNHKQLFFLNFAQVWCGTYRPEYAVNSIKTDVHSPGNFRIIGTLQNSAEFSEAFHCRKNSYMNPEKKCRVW

SMILES	Ki [1]	inhibition in vivo at 3 mg/kg (Rattus norvegicus [2])	further results
CCOc1nc(CC)c(CNC(=O)[C@@H](CS)CC(C)C)n1Cc1ccc(-c2ccccc2C(=O)O)cc1	1.26 nM	67%	
CCCCc1nc(C2CC2)c(CNC(=O)[C@@H](CS)CC(C)C)n1Cc1ccc(-c2ccccc2C(=O)O)cc1	6.31 nM	55%	
CCCCc1nc(Cl)c(CNC(=O)C(CS)CC2CCCC2)n1Cc1ccc(-c2ccccc2C(=O)O)cc1 (racemic)	50.1 nM		
CCCCc1nc(Cl)c(CNC(=O)C(CS)C(C)C)n1Cc1ccc(-c2ccccc2C(=O)O)cc1 (racemic)	126 nM		
CCCCc1nc(Cl)c(CNC(=O)C(CS)CC(CC)CC)n1Cc1ccc(-c2ccccc2C(=O)O)cc1 (racemic)	50.1 nM		
CCOc1nc(CC)c(CNC(=O)[C@@H](S)CC(C)C)n1Cc1ccc(-c2ccccc2C(=O)O)cc1F	1.26 nM	76%	Activity (Rattus norvegicus [3]): Dose-dependent effect; ED10 (Rattus norvegicus [3]): 13 mg/kg; % IP accumulation [4]: < 5%; Ratio Ki (Homo sapiens [5]): 2000; IC50 [6]: > 10000 nM; Ki [7]: 2510 nM; Activity (Rattus norvegicus [8]): Dose-dependent effect; ED10 (Rattus norvegicus [8]): 44 mg/kg; IC50 [9]: 79.4 nM; fold change (FC) (Rattus norvegicus [10]): 3.5; Ratio IC50 (Homo sapiens [11]): 120; IC50 [12]: > 10000 nM
CCCCc1nc(C)c(CNC(=O)[C@@H](CS)CC(C)C)n1Cc1ccc(-c2ccccc2C(=O)O)cc1	50.1 nM		
CCCOc1nc(CC)c(CNC(=O)[C@@H](S)CC(C)C)n1Cc1ccc(-c2ccccc2C(=O)O)cc1	20 nM	23%	
CCCCc1nc(Cl)c(CNC(=O)C(CS)C(C)CC)n1Cc1ccc(-c2ccccc2C(=O)O)cc1 (racemic)	631 nM		
CCCCc1nc(Cl)c(CNC(=O)C(CS)Cc2ccc3ccccc3c2)n1Cc1ccc(-c2ccccc2C(=O)O)cc1 (racemic)	158 nM		
CCOc1nc(CC)c(CNC(=O)[C@@H](CS)CC(C)C)n1Cc1ccc(-c2ccccc2C(=O)O)c(F)c1	1.26 nM		
CCCCc1nc(Cl)c(CNC(=O)C(CS)Cc2ccccc2)n1Cc1ccc(-c2ccccc2-c2nnn[nH]2)cc1 (racemic)	15.8 nM		
CCCCc1nc(Cl)c(CNC(=O)C(CS)CC2CC2)n1Cc1ccc(-c2ccccc2C(=O)O)cc1 (racemic)	31.6 nM		
CCCCc1nc(Cl)c(CNC(=O)C(CS)CC(C)C)n1Cc1ccc(-c2ccccc2-c2nnn[nH]2)cc1 (racemic)	10 nM		
CCCCc1nc(Cl)c(CNC(=O)C(CS)CC2CCCCC2)n1Cc1ccc(-c2ccccc2C(=O)O)cc1 (racemic)	251 nM		
CCCCc1nc(CC)c(CNC(=O)[C@@H](S)CC(C)C)n1Cc1ccc(-c2ccccc2C(=O)O)cc1	39.8 nM	18%	
CCCCc1nc(Cl)c(CNC(=O)[C@@H](CS)CC(C)C)n1Cc1ccc(-c2ccccc2C(=O)O)cc1	15.8 nM	11%	
CCCCc1nc(Cl)c(CNC(=O)C(CS)Cc2cccc3ccccc23)n1Cc1ccc(-c2ccccc2C(=O)O)cc1 (racemic)	398 nM		
CCOc1nc(CC)c(CNC(=O)[C@@H](S)CC(C)C)n1Cc1ccc(-c2ccccc2C(=O)O)cc1	6.31 nM	57%	
CCCCc1nc(Cl)c(CO)n1Cc1ccc(-c2ccccc2-c2nn[nH]n2)cc1 [LOSARTAN]			IC50 (Neprilysin): > 10000 nM
CCOc1nc(CC)c(CNC(=O)[C@@H](S)CC(C)C)n1Cc1ccc(-c2ccccc2C(=O)O)c(F)c1	5.01 nM	57%	

SMILES	Ki [1]	inhibition in vivo at 3 mg/kg (Rattus norvegicus [2])	further results
CCCCc1nc(Cl)c(CNC(=O)C(CS)Cc2ccccc2)n1Cc1ccc(-c2ccccc2C(=O)O)cc1 (racemic)	79.4 nM		
O=C(O)CNC(=O)C(CS)Cc1ccccc1 (configuration not stated) [THIORPHAN]	> 10000 nM		
CCCCc1nc(Cl)c(CO)n1Cc1ccc(-c2ccccc2-c2nnn[nH]2)cc1 [LOSARTAN]		67%	% IP accumulation [4]: 87%
CCCCc1nc(C)c(CNC(=O)[C@@H](S)CC(C)C)n1Cc1ccc(-c2ccccc2C(=O)O)cc1	200 nM		
CCCCc1nc(Cl)c(CNC(=O)[C@@H](S)CC(C)C)n1Cc1ccc(-c2ccccc2C(=O)O)cc1	63.1 nM		
CCCCc1nc(Cl)c(CNC(=O)C(CS)CCC(C)C)n1Cc1ccc(-c2ccccc2C(=O)O)cc1 (racemic)	126 nM		
CCCCc1nc(C2CC2)c(CNC(=O)[C@@H](S)CC(C)C)n1Cc1ccc(-c2ccccc2C(=O)O)cc1	31.6 nM	5%	
CCOc1nc(CC)c(CNC(=O)[C@@H](CS)CC(C)C)n1Cc1ccc(-c2ccccc2C(=O)O)cc1F	0.794 nM	85%	
CCCCc1nc(Cl)c(CNC(=O)C(CS)CCCC)n1Cc1ccc(-c2ccccc2C(=O)O)cc1 (racemic)	126 nM		
CCCCc1nc(CC(C)C)c(CNC(=O)[C@@H](CS)CC(C)C)n1Cc1ccc(-c2ccccc2C(=O)O)cc1	7.94 nM		
CCCCc1nc(Cl)c(CNC(=O)CNC(=O)C(CS)Cc2ccccc2)n1Cc1ccc(-c2ccccc2-c2nnn[nH]2)cc1 (racemic)	10 nM		
CCCCc1nc(Cl)c(CNC(=O)C(CS)C(C)c2ccccc2)n1Cc1ccc(-c2ccccc2C(=O)O)cc1 (racemic)	79.4 nM		
CCCCc1nc(Cl)c(CNC(=O)C(CS)Cc2ccc(-c3ccccc3)cc2)n1Cc1ccc(-c2ccccc2C(=O)O)cc1 (racemic)	398 nM		
CCCCc1nc(Cl)c(CNC(=O)C(CS)CC(C)C)n1Cc1ccc(-c2ccccc2C(=O)O)cc1 (racemic)	39.8 nM		
CCCCc1nc(Cl)c(CNC(=O)[C@H](S)CC(C)C)n1Cc1ccc(-c2ccccc2C(=O)O)cc1	126 nM		
CCCCc1nc(Cl)c(CNC(=O)[C@H](CS)CC(C)C)n1Cc1ccc(-c2ccccc2C(=O)O)cc1	100 nM		
CCOc1nc(CC)c(CNC(=O)[C@@H](S)CC(C)C)n1Cc1cc(F)c(-c2ccccc2C(=O)O)cc1F	5.01 nM		
CCCCc1nc(CC)c(CNC(=O)[C@@H](CS)CC(C)C)n1Cc1ccc(-c2ccccc2C(=O)O)cc1	5.01 nM	68%	
CCCOc1nc(CC)c(CNC(=O)[C@@H](CS)CC(C)C)n1Cc1ccc(-c2ccccc2C(=O)O)cc1	2.51 nM	65%	
CCCCc1nc(CC(C)C)c(CNC(=O)[C@@H](S)CC(C)C)n1Cc1ccc(-c2ccccc2C(=O)O)cc1	31.6 nM	32%	
